Assay results taken from PubChem BioAssay.
Calls of active or inactive are those of the source.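 How the source made its calls, unless noted: active means potentiation averaged over duplicate wells exceeding buffer-only control mean by more than 3 SD; inactive means the rest.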

Assays:
[1] = thallium flux activation in parental CHO cells, counter-screen for KCNQ1 potentiator project (AID 493006;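 active means duplicate-averaged activation above buffer control mean plus 5 SD of those controls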;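 on activation: fluorescence ratio of max minus min over baseline after K+ and Tl+ depolarization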); settings: parental CHO-K1 cells, FluxOR thallium flux, at 10 µM; hits give high values
Procedure, shortened: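 Material: untransfected host CHO-K1 cells with FluxOR thallium dye. Timing: overnight 37 °C plating, 90 min RT dye, 20 min compound. Detection: kinetic FluxOR fluorescence, 10 s baseline, 110 s after stimulus. Read-out basis: max-minus-min fluorescence over baseline, percent of buffer-to-R-L3 span. Replicates: duplicate wells per compound, percent values averaged.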

[2] = target: Potassium voltage-gated channel subfamily KQT member 1 (Homo sapiens) (UniProt P51787); assay: KCNQ1 potassium channel potentiators, confirmation, FluxOR thallium flux, CHO cells, duplicates (AID 493007); settings: KCNQ1 cell line, FluxOR thallium flux fluorescence, at 10 µM; hits give high values, % of reference activator effect, buffer zero;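 on outcome: cells depolarized by a potassium plus thallium sulfate stimulus after compound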
Sequence of Potassium voltage-gated channel subfamily KQT member 1 (Homo sapiens) (P51787 whole entry, looked up): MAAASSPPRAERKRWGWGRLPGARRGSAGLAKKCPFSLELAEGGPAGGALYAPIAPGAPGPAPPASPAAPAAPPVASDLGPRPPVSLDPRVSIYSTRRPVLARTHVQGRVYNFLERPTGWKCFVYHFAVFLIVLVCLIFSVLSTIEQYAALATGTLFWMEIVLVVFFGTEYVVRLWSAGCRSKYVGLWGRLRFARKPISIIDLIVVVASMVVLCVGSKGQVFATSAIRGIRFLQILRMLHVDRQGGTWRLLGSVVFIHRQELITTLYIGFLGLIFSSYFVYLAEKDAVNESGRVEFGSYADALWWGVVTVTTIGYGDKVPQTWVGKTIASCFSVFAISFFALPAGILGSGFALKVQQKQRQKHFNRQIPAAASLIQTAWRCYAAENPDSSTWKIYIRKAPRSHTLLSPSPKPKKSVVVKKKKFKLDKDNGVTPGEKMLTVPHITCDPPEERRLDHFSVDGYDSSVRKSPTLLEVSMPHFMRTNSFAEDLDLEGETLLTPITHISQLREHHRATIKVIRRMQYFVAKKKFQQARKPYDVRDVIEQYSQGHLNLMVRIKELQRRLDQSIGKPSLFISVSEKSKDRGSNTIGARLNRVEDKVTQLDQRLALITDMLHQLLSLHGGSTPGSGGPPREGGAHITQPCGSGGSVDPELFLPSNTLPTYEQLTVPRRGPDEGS
Procedure, shortened: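 Test system – KCNQ1-expressing CHO cell line · Incubation – FluxOR dye loading 90 min, compound exposure 20 min, room temperature · Detection – FluxOR Tl+ flux fluorescence, 10 s baseline plus 110 s recording · Controls – buffer-only wells as 0% and R-L3 activator as 100%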

[3] = target: Potassium voltage-gated channel subfamily KQT member 2 (Rattus norvegicus) (UniProt O88943); assay: rat KCNQ2 channel potentiation, selectivity assay for KCNQ1 potentiator project, KCNQ2-CHO-K1 cells (AID 493009;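 active means mean duplicate potentiation above the buffer control mean plus 5 SD of buffer wells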;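 further: assay conditions were tuned for KCNQ1 rather than KCNQ2 modulators; signal is max minus min fluorescence divided by baseline after thallium stimulus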); settings: FluxOR thallium flux fluorescence, at 10 µM; hits give high values, scaled: buffer 0, activator control 100
Sequence of Potassium voltage-gated channel subfamily KQT member 2 (Rattus norvegicus) (O88943 whole entry, looked up): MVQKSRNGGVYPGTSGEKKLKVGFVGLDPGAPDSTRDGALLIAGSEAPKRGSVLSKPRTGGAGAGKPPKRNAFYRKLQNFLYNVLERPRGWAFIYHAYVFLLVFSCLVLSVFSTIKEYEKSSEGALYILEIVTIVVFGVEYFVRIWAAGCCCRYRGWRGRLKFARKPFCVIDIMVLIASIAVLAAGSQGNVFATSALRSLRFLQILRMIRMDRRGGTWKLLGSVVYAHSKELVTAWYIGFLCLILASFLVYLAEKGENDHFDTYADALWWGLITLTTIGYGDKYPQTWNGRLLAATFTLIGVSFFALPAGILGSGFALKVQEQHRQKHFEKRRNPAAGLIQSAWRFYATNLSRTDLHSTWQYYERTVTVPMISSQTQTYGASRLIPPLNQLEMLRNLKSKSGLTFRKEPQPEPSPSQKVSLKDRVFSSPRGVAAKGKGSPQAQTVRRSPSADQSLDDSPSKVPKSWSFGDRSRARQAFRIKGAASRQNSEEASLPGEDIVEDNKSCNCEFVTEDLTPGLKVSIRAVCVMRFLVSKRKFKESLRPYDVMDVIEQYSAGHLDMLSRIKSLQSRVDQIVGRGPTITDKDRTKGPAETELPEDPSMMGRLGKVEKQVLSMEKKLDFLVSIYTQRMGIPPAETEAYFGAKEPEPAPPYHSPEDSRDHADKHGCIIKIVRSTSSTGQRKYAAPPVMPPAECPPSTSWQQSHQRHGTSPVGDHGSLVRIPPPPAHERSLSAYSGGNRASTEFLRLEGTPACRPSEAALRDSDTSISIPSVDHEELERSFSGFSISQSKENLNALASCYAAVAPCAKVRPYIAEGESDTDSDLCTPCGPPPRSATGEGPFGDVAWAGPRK

[4] = target: Potassium voltage-gated channel subfamily KQT member 1 (Homo sapiens) (UniProt P51787); assay: KCNQ1 channel current potentiators, confirmation, orthogonal assay for KCNQ1 potentiator project, IonWorks patch clamp, KCNQ1-CHO cells (AID 493184;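 active means current rise at least 3 SD above the untreated control mean in each of two repeat wells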); settings: automated patch clamp current, at 10 µM; hits give high values
Procedure, shortened: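 Read-out: Percent current increase versus pre-compound level | Assay system: CHO cells carrying KCNQ1 | Measured by: Automated perforated-patch electrophysiology | Medium: External bath solution at pH 7.4 | Dosing: One dose, 10 µM final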

SMILES	outcome [1]	outcome [2]	outcome [3]	outcome [4]	activation [1]	potentiation [2]	potentiation [3]
CC1(C)CC(=O)C2=C(C1)c1c(ccc3ccccc13)NC2c1cc([N+](=O)[O-])cc([N+](=O)[O-])c1O (stereo not given)	inactive	inactive	inactive	inactive	–	–	–
CON/C=N/C(=S)Nc1ncc(C(F)(F)F)cc1Cl	–	–	–	inactive	283% (active)	87.5% (active)	337% (active)
COc1ccccc1OCCSc1nc2ccccc2n1CCC(=O)O	inactive	inactive	inactive	inactive	–	–	–
Cc1cccc(NC(=S)NC(=O)c2ccc(Br)o2)c1C	inactive	inactive	inactive	inactive	–	–	–
Oc1c(N=NC(=S)Nc2ccccc2F)c2ccccc2n1Cc1ccccc1F	–	–	–	inactive	142% (active)	64% (active)	169% (active)
CC(C)(C)CC(C)(C)NC(=S)NC1CCN(Cc2ccccc2)CC1	inactive	inactive	inactive	inactive	–	–	–
Cc1ccc(C)c(NC(=S)N(Cc2ccco2)C(C)c2cccs2)c1 (stereo not given)	inactive	inactive	inactive	inactive	–	–	–
CCN(CC)CC(=O)Nc1ccc2c(c1)Nc1ccccc1CC2	–	–	–	inactive	234% (active)	98% (active)	217% (active)
CCOC(=O)c1c(-c2ccc(C)o2)csc1NC(=S)NC(=O)N(C)C	–	–	–	inactive	266% (active)	171% (active)	314% (active)
CC(/C=C1\SC(=S)N(c2ccc(C(=O)O)cc2)C1=O)=C\c1ccccc1	inactive	inactive	inactive	inactive	–	–	–
CCc1nnc(SCC(=O)Nc2nnc(C)s2)n1CC1CCCO1 (stereo not given)	–	–	–	inactive	278% (active)	86.5% (active)	274% (active)
O=C(NC(=S)N1CCCCCC1)c1ccc(Cl)cc1Cl	–	inactive	–	inactive	148% (active)	–	158% (active)
COc1ccc(-c2cnc3c(c2)CCC3(C#N)C#N)cc1	inactive	inactive	inactive	inactive	–	–	–
CN(C)c1oc(-c2ccc(OCc3ccc(Cl)cc3)cc2)nc1C#N	inactive	inactive	inactive	inactive	–	–	–
C=CCn1c(SCc2ccc(C(=O)O)cc2)nc2sc(C)c(C)c2c1=O	–	–	–	inactive	216% (active)	72.5% (active)	236% (active)
CC1CCN(S(=O)(=O)c2cccc(C(=O)N3CCN(c4ccc(F)cc4)CC3)c2)CC1	inactive	inactive	inactive	inactive	–	–	–
Cc1ccc(-c2c(C(=O)O)c3ccccc3[nH]c2=O)cc1	inactive	inactive	inactive	inactive	–	–	–
CSc1nc(C)c2c(n1)N(c1ccc(C(C)C)cc1)CC2	inactive	inactive	inactive	inactive	–	–	–
CCOc1ccc(NC(=O)Cn2sc3nc(C)cc(C)c3c2=O)cc1	–	inactive	inactive	inactive	142% (active)	–	–
CC(=O)c1cc2c(cc1NC(=O)CN1Cc3ccccc3C1=O)OCO2	inactive	inactive	inactive	inactive	–	–	–

SMILES	outcome [1]	outcome [2]	outcome [3]	outcome [4]	activation [1]	potentiation [2]	potentiation [3]
CC(C)c1nc2n[nH]c(N)c2c2c1CCCC2	inactive	inactive	inactive	inactive	–	–	–
COC(=O)c1sc(NC(=S)NC(=O)c2ccc(C)cc2)nc1C	–	–	–	inactive	172% (active)	50.5% (active)	188% (active)
Cn1c(=O)c2c(SC3CCCC3)nc(C3CC3)nc2n(C)c1=O	inactive	inactive	inactive	inactive	–	–	–
COc1cccc(C(=O)COc2ccc(NC(=O)c3ccccc3)cc2)c1	inactive	inactive	inactive	inactive	–	–	–
Nc1ccc(C2(c3ccc(N)cc3)OC(=O)c3ccccc32)cc1	inactive	inactive	inactive	inactive	–	–	–
CC(=O)c1ccc(N2CCN(C(=O)c3ccc(NC(=O)C4CCCO4)cc3)CC2)cc1 (stereo not given)	inactive	inactive	inactive	inactive	–	–	–
Clc1ccc(-c2csc(N3CCc4ccccc4C3)n2)cc1	inactive	inactive	inactive	inactive	–	–	–
CCOc1ccc2[nH]c(=O)c(CN(Cc3ccc(C)cc3)C(=O)N3CCCC3)cc2c1	inactive	inactive	inactive	inactive	–	–	–
Cc1cc(S(=O)(=O)N2CCOCC2)ccc1OCC(=O)Nc1ccc(Br)cc1F	inactive	inactive	inactive	inactive	–	–	–
CCN(CC(=O)Nc1ccc(OC)cc1)C(=O)CSCC(=O)Nc1ccc(C)cc1	inactive	inactive	inactive	inactive	–	–	–
CC(C)CC(=O)O/N=C1\C(=O)N(c2ccccc2)c2ccccc21	inactive	inactive	inactive	inactive	–	–	–
CC1(C)CC(N2CCOCC2)=CC(=[N+]2CCOCC2)C1	inactive	inactive	inactive	inactive	–	–	–
Cc1nn(-c2ccccc2)c2nc(C(Cl)(Cl)Cl)[nH]c(=O)c12	–	inactive	inactive	inactive	145% (active)	–	–
CN1C(=O)CC(N2CCN(CC(=O)N3CCCC3)CC2)C1=O (stereo not given)	inactive	inactive	inactive	inactive	–	–	–
Fc1ccc(-n2nnc(-c3ccccc3)n2)cc1	inactive	inactive	inactive	inactive	–	–	–
Oc1[nH]c2ccc(Br)cc2c1N=NC(=S)Nc1ccc(F)cc1	inactive	–	–	inactive	–	43.5% (active)	160% (active)
Cc1ccc(C2=CSC3=NS(=O)(=O)CCN23)cc1	inactive	inactive	inactive	inactive	–	–	–
Cc1cc2ccccn2c1C(=S)NC(=O)c1ccccc1	–	–	–	inactive	290% (active)	102% (active)	370% (active)
O=C(C1CCCCC1)N1CCCC(c2nc3c(nnn3Cc3ccccc3)c(=O)[nH]2)C1 (stereo not given)	inactive	inactive	inactive	inactive	–	–	–
COC(=O)c1ccc(CSc2ncnc3c2sc2nc(N4CCOCC4)c4c(c23)CCCC4)o1	inactive	inactive	inactive	inactive	–	–	–

SMILES	outcome [1]	outcome [2]	outcome [3]	outcome [4]	activation [1]	potentiation [2]	potentiation [3]
COc1cccc(OC)c1C(=O)Nc1ccc(C(=O)NCc2ccccc2)cc1	inactive	inactive	inactive	inactive	–	–	–
COCCN(CCOC)Cc1cc(=O)oc2cc3c(cc12)CCC3	–	–	inactive	inactive	145% (active)	45.5% (active)	–
c1ccc2c(c1)CSc1sccc1C2=C1CCNCC1	inactive	inactive	inactive	inactive	–	–	–
O=Cc1ccccc1OCCCOc1cccc2cccnc12	inactive	inactive	inactive	inactive	–	–	–
O=C1CN(S(=O)(=O)c2ccccc2)CC(=O)N1CCc1ccccc1	inactive	inactive	inactive	inactive	–	–	–
CN(C)CCCN1c2ccccc2Sc2ccc(Cl)cc21	inactive	inactive	inactive	inactive	–	–	–
Cc1ccc(C(=O)Nc2nnn(C)n2)cc1	inactive	inactive	inactive	inactive	–	–	–
Oc1c(Br)cc(Br)cc1C=NCc1ccc(F)cc1	–	inactive	–	inactive	153% (active)	–	146% (active)
CCc1ccc(OCC(=O)Nc2ccc(S(=O)(=O)N3CCOCC3)cc2)cc1	inactive	inactive	inactive	inactive	–	–	–
Cc1cc(C)c2nc(NC(=O)c3cc(C)on3)sc2c1	–	–	–	inactive	174% (active)	36% (active)	166% (active)
COc1ccc2nc(/N=C/c3c(C)[nH]n(-c4ccc(C)cc4C)c3=O)sc2c1	–	–	–	inactive	232% (active)	113% (active)	306% (active)
Cc1noc(C)c1COc1ccc(CC(=O)NCc2ccccc2)cc1	inactive	inactive	inactive	inactive	–	–	–
COC(=O)c1ccc(NC(=S)NC(=O)c2cc(-c3ccccc3)nc3ccccc23)cc1	–	–	–	inactive	174% (active)	37% (active)	178% (active)
COc1ccc(CN2C(=O)C(O)(CC(=O)c3ccc4c(c3)OCO4)c3ccccc32)cc1OC (stereo not given)	inactive	inactive	inactive	inactive	–	–	–
CCCC(=O)N1CCN(Cc2nc3cc([N+](=O)[O-])ccc3n2C)CC1	inactive	inactive	inactive	inactive	–	–	–
O=c1c2ccc(Cl)cc2nc(-c2cccc(C(F)(F)F)c2)n1O	–	–	–	inactive	722% (active)	230% (active)	756% (active)
O=C1NC(=S)S/C1=C\c1ccc2ccccc2c1	–	–	–	inactive	234% (active)	82% (active)	218% (active)
c1ccc(CCCNc2ncnc3nc[nH]c23)cc1	–	–	–	inactive	316% (active)	78.5% (active)	291% (active)
COc1ccccc1/C=C1\N=C(C(C)(C)C)OC1=O	inactive	inactive	inactive	inactive	–	–	–
NC(=O)c1nsc(C(=O)N(CC(=O)NC2CCCCC2)c2ccc(Cl)cc2)c1N	inactive	inactive	inactive	inactive	–	–	–
